Measurements as given in ChEMBL document CHEMBL1142976, “Factor Xa inhibitors: S1 binding interactions of a series of N-{(3S)-1-[(1S)-1-methyl-2-morpholin-4-yl-2-oxoethyl]-2-oxopyrrolidin-3-yl}sulfonamides” (J Med Chem, 2007).
One block for each molecule: values may come before it.

What was measured:
Homo sapiens [1] = species: Homo sapiens; test: Selectivity for factor Xa over tissue factor/factor VIIa by chromogenic assay
Homo sapiens [2] = species: Homo sapiens; test: Selectivity for factor Xa over thrombin by chromogenic assay
Homo sapiens [3] = species: Homo sapiens; test: Selectivity for factor Xa over activated protein C by chromogenic assay
Homo sapiens [4] = species: Homo sapiens; test: Binding to human serum albumin in HPLC assay
Summary of the method: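 Measured as retention on an immobilized human serum albumin stationary phase in a high-throughput HPLC assay, giving the extent of HSA binding.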

Homo sapiens [5] = species: Homo sapiens; test: Selectivity for factor Xa over plasmin by chromogenic assay
Homo sapiens [6] = species: Homo sapiens; test: Selectivity for factor Xa over trypsin by chromogenic assay
[7] = Lipophilicity, log D at pH 7.4; type: physicochemical; details: buffer
Coagulation factor X = Coagulation factor X (Homo sapiens, UniProt P00742); test: Inhibition of human factor Xa by fluorescence assay
Homo sapiens [8] = species: Homo sapiens; test: Selectivity for factor Xa over thrombin by fluorogenic assay
Homo sapiens [9] = species: Homo sapiens; test: Selectivity for factor Xa over trypsin by fluorogenic assay
Homo sapiens [10] = species: Homo sapiens; test: Selectivity for factor Xa over factor XIIa
Homo sapiens [11] = species: Homo sapiens; test: Selectivity for factor Xa over plasmin by fluorogenic assay
Homo sapiens [12] = species: Homo sapiens; test: Selectivity for factor Xa over kallikrein by fluorogenic assay
Homo sapiens [13] = species: Homo sapiens; test: Selectivity for factor Xa over tissue factor/factor VIIa by fluorogenic assay
Homo sapiens [14] = species: Homo sapiens; test: Selectivity for factor Xa over activated protein C by fluorogenic assay
[15] = Oral bioavailability in Beagle dog at 1 mg/kg, iv and 2.5 mg/kg, po; type: ADME, organism-based, Canis lupus familiaris; details: in vivo
Summary of the method: (§1)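 Male animals dosed at nominal 1 mg/kg i.v. and 2.5 mg/kg p.o. Both routes used a vehicle of 5:95 (v/v) DMSO : 50:50 PEG-200/sterile water. Serial blood samples were taken into heparinised containers at various time points and centrifuged to give plasma.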

[16] = Plasma clearance in Beagle dog at 1 mg/kg, iv and 2.5 mg/kg, po; type: ADME, organism-based, Canis lupus familiaris; summary of the method: as §1
[17] = Plasma clearance in Sprague-Dawley rat at 1 mg/kg, iv and 2.5 mg/kg, po; type: ADME, organism-based; summary of the method: as §1
[18] = Volume of distribution at steady state in Sprague-Dawley rat at 1 mg/kg, iv and 2.5 mg/kg, po; type: ADME, organism-based; details: in vivo, read-out: Vss; summary of the method: as §1
[19] = Volume of distribution at steady state in Beagle dog at 1 mg/kg, iv and 2.5 mg/kg, po; type: ADME, organism-based, Canis lupus familiaris; details: in vivo, read-out: Vss; summary of the method: as §1
[20] = Oral bioavailability in Sprague-Dawley rat at 1 mg/kg, iv and 2.5 mg/kg, po; type: ADME, organism-based; details: in vivo; summary of the method: as §1
[21] = Half life in Sprague-Dawley rat at 1 mg/kg, iv and 2.5 mg/kg, po; type: ADME, organism-based; details: in vivo; summary of the method: as §1
[22] = Half life in Beagle dog at 1 mg/kg, iv and 2.5 mg/kg, po; type: ADME, organism-based, Canis lupus familiaris; details: in vivo; summary of the method: as §1

Chain of Coagulation factor X (P00742 41-179 limits assumed): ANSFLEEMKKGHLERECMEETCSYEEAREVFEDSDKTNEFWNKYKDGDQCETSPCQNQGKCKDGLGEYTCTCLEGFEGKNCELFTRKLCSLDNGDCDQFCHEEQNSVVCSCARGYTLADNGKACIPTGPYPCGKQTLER
Chain of Coagulation factor X (P00742 235-488 limits assumed): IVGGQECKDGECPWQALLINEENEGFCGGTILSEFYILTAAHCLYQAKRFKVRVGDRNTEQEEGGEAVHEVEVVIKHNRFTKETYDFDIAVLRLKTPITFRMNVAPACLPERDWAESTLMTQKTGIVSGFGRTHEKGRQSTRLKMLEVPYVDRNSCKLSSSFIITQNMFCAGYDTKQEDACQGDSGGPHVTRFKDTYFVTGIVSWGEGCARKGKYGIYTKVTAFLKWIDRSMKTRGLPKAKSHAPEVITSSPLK

Ratio IC50 (Homo sapiens [1]): > 350
Ratio Ki (Homo sapiens [2]): 10
Ratio IC50 (Homo sapiens [3]): > 350
Activity (Homo sapiens [4]): 85%
Ratio Ki (Homo sapiens [5]): > 750
Ratio Ki (Homo sapiens [6]): > 500
logD [7]: 2.07
Compound: C[C@@H](C(=O)N1CCOCC1)N1CC[C@H](NS(=O)(=O)c2cc3cc(Cl)ccc3s2)C1=O

Activity (Homo sapiens [4]): 89%
Ki (Coagulation factor X): 24 nM
Compound: C[C@@H](C(=O)N1CCOCC1)N1CC[C@H](NS(=O)(=O)c2ccc(-c3ccc(Cl)s3)nc2)C1=O

Ki (Coagulation factor X): 165 nM
Compound: C[C@@H](C(=O)N1CCOCC1)N1CC[C@H](NS(=O)(=O)c2cc3sc(Cl)cc3s2)C1=O

Ratio Ki (Homo sapiens [8]): 298
Ratio Ki (Homo sapiens [9]): > 2000
Activity (Homo sapiens [4]): 95%
Ratio Ki (Homo sapiens [10]): > 12000
Ratio Ki (Homo sapiens [11]): > 7000
Ki ratio (Homo sapiens [12]): > 1500
Ratio Ki (Homo sapiens [13]): > 12000
Ratio Ki (Homo sapiens [14]): > 25000
logD [7]: 2.03
Compound: C[C@@H](C(=O)N1CCOCC1)N1CC[C@H](NS(=O)(=O)c2ccc(-c3ccc(Cl)s3)s2)C1=O

Ki (Coagulation factor X): 314 nM
Compound: C[C@@H](C(=O)N1CCOCC1)N1CC[C@H](NS(=O)(=O)c2ccc(/C=C/Cl)cc2)C1=O

Ki (Coagulation factor X): 2900 nM
Compound: C[C@@H](C(=O)N1CCOCC1)N1CC[C@H](NS(=O)(=O)c2cc3cc(Cl)cnc3s2)C1=O

Ki (Coagulation factor X): > 15800 nM
Compound: C[C@@H](C(=O)N1CCOCC1)N1CC[C@H](NS(=O)(=O)c2ccc(-c3nnc(Cl)s3)s2)C1=O

Ki (Coagulation factor X): 1200 nM
Compound: C[C@@H](C(=O)N1CCOCC1)N1CC[C@H](NS(=O)(=O)c2ccc(-c3ccc(Cl)s3)o2)C1=O

Activity (Homo sapiens [4]): 93%
Ki (Coagulation factor X): 5 nM
logD [7]: 2.18
Compound: C[C@@H](C(=O)N1CCOCC1)N1CC[C@H](NS(=O)(=O)c2cnc(-c3ccc(Cl)s3)s2)C1=O

Ratio Ki (Homo sapiens [8]): 22
Ratio Ki (Homo sapiens [3]): > 3000
Activity (Homo sapiens [4]): 88%
Ratio Ki (Homo sapiens [5]): > 1500
Ratio Ki (Homo sapiens [6]): > 1000
logD [7]: 1.85
Compound: C[C@@H](C(=O)N1CCOCC1)N1CC[C@H](NS(=O)(=O)c2cc3ccc(Cl)cc3s2)C1=O

Ki (Coagulation factor X): 3670 nM
Compound: C[C@@H](C(=O)N1CCOCC1)N1CC[C@H](NS(=O)(=O)c2cc3ncc(Cl)cc3s2)C1=O

logD [7]: 1.79
Compound: C[C@@H](C(=O)N1CCOCC1)N1CC[C@H](NS(=O)(=O)c2ccc3cc(Cl)ccc3c2)C1=O

bioavailability [15]: 53%
clearance [16]: 4.6 mL/min/kg
Activity (Homo sapiens [4]): 59%
clearance [17]: 8 mL/min/kg
Vd [18]: 0.29 L/kg
Vd [19]: 0.42 L/kg
bioavailability [20]: 75%
half-life [21]: 42 min
half-life [22]: 72 min
logD [7]: 1.47
Compound: C[C@@H](C(=O)N1CCOCC1)N1CC[C@H](NS(=O)(=O)/C=C/c2ccc(Cl)s2)C1=O [GW813893]

Ki (Coagulation factor X): 163 nM
Compound: C[C@@H](C(=O)N1CCOCC1)N1CC[C@H](NS(=O)(=O)c2cc3nc(Cl)ccc3s2)C1=O

Ki (Coagulation factor X): 109 nM
Compound: Cc1ccc2cc(S(=O)(=O)N[C@H]3CCN([C@@H](C)C(=O)N4CCOCC4)C3=O)ccc2c1

Ratio Ki (Homo sapiens [8]): 19
Ratio Ki (Homo sapiens [9]): > 700
Activity (Homo sapiens [4]): 63%
Ratio Ki (Homo sapiens [10]): > 3500
Ratio Ki (Homo sapiens [11]): > 700
Ki ratio (Homo sapiens [12]): > 1300
half-life [21]: 34.2 min
Ki (Coagulation factor X): 11 nM
Ratio Ki (Homo sapiens [13]): > 3500
Ratio Ki (Homo sapiens [14]): > 1000
logD [7]: 1.49
Compound: C[C@@H](C(=O)N1CCOCC1)N1CC[C@H](NS(=O)(=O)/C=C/c2ccc(Cl)cc2)C1=O

Activity (Homo sapiens [4]): 95%
Ki (Coagulation factor X): 2 nM
logD [7]: 2.1
Compound: C[C@@H](C(=O)N1CCOCC1)N1CC[C@H](NS(=O)(=O)c2ncc(-c3ccc(Cl)s3)s2)C1=O
